The IC50 is the concentration needed to halve the response being measured.

One test has as its target T1, hMAGL (Homo sapiens, UniProt Q99685).
T1 sequence (Q99685 1-303): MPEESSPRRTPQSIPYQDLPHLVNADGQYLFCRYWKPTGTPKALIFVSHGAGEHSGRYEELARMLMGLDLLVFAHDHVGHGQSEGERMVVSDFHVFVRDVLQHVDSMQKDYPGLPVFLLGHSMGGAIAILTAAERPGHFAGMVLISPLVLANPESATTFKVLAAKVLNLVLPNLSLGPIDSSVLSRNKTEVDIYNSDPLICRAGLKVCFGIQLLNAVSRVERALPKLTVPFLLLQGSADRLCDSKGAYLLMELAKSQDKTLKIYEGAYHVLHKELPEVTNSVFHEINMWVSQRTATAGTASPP
In words: competitive ABPP, proteomes of transiently transfected HEK293T cells. It counts as biochemical. The note with it: read-out: IC50 (95% CI), human MAGL, transfected HEK293T cell proteome.

The subject of test [1] is brain 2-AG, AA, AEA, PEA, OEA. Put plainly: brain lipid profile of KML29-treated rats. It counts as in vivo, rat. The settings on record: 1–40 mg kg^−1 i.p., 4 h. The procedure, abridged:
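Wistar rats were given the test compound i.p. (1–40 mg kg−1, saline:emulphor:ethanol 18:1:1 vehicle) or vehicle and killed at 4 h. Brain 2-AG, AA, AEA, PEA and OEA levels were measured. Means ± SEM, n = 3 rats/group, with statistics against vehicle-treated rats.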

Test [2] has as its target T2, MAGL (Mus musculus, UniProt O35678).
T2 sequence (O35678 1-303): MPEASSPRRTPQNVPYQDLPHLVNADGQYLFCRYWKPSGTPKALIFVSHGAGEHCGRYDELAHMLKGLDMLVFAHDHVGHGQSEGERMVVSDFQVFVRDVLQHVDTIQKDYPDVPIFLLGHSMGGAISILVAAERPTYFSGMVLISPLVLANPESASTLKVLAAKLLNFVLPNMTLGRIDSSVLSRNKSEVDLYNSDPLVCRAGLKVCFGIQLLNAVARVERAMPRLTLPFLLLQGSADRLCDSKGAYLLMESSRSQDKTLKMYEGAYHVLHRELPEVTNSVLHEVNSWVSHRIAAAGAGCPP
Put plainly: 2-AG substrate assay in mouse brain proteomes. It is filed as biochemical.

For test [3], the system named is other rat brain serine hydrolases. In words: competitive ABPP, rat brain proteome, other serine hydrolases. It counts as biochemical. Summed up:
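Rat brain proteome was preincubated with test compound, then labelled with the serine hydrolase-directed probe FP-rhodamine. Proteins were separated by SDS-PAGE and scanned by in-gel fluorescence. Inhibition of individual serine hydrolases was scored as reduced probe labelling.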

The target in test [4] is T3, MAGL (Rattus norvegicus, UniProt Q8R431).
T3 sequence (Q8R431 1-303): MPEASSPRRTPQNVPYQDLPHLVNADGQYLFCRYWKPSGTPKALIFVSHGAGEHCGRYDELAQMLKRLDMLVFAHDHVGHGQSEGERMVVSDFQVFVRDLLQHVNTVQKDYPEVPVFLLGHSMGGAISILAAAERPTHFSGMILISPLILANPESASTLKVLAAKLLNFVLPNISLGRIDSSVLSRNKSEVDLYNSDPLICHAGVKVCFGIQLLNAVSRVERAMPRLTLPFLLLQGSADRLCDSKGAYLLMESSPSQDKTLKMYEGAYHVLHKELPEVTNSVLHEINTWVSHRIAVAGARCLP
Put plainly: brain 2-AG hydrolytic activity from KML29-treated rats. The settings on record: 4 h. It counts as in vivo. The procedure, abridged: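 Wistar rats received the test compound i.p. (1–40 mg kg−1 in saline:emulphor:ethanol 18:1:1) or vehicle and were killed after 4 h. Brain MAGL and FAAH activities were measured as hydrolysis of 2-AG and AEA, respectively. Means ± SEM, n = 3 rats/group, compared with vehicle-treated rats.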

The target of a further test is T4, ABHD6 (Rattus norvegicus, UniProt Q5XI64).
T4 sequence (Q5XI64 1-337): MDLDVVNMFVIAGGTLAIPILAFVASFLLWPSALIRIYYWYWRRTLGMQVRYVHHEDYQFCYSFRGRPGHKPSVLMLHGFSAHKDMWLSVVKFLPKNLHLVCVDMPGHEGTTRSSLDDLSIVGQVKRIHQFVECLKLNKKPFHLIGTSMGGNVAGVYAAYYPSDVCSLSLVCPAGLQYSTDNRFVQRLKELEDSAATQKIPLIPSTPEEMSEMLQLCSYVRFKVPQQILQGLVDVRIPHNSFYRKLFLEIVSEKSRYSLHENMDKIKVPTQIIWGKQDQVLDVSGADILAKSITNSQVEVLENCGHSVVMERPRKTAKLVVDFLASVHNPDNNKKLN
In words: competitive ABPP, rat brain membrane proteome. It counts as biochemical. The settings on record: rat brain serine hydrolase activities, full ABPP gel. Summed up:
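Brain (mouse or rat) or mouse lung proteomes were preincubated with the test compound, then treated with the serine hydrolase probe FP-Rh. Samples were separated by SDS-PAGE and read by in-gel fluorescence scanning. Inhibition was taken as reduced FP-Rh labelling of MAGL, ABHD6, FAAH or CES bands, and IC50 values were calculated from quantified gel bands. Three independent experiments.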

Test [5] has as its system carboxylesterase (CES) enzymes. Put plainly: in vitro competitive ABPP in mouse lung proteomes. It is filed as biochemical.
Test [6] concerns the target T2, MAGL. Put plainly: competitive ABPP, mouse brain membrane proteome. It counts as biochemical.
In test [7] the target is T3, MAGL. Put plainly: competitive ABPP of peripheral tissues from KML29-treated rats. It is filed as in vivo. The settings on record: 4 h. Summed up: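 Wistar rats were injected i.p. with the test compound (1–40 mg kg−1) or vehicle. Vehicle was saline:emulphor:ethanol 18:1:1, with prolonged sonication and mild heating to dissolve. Rats were killed at 4 h. Brain, liver, lung and spleen proteomes were labelled with FP-Rh, separated by SDS-PAGE and scanned for in-gel fluorescence. Inhibition was scored as reduced probe labelling. n = 3 rats/group.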

Structures are written as SMILES.

Regarding `O=C(OC(C(F)(F)F)C(F)(F)F)N1CCC(C(O)(c2ccc3c(c2)OCO3)c2ccc3c(c2)OCO3)CC1` [KML29], the half-maximal inhibitory concentration (IC50) at hMAGL was 5.9 nM. Also, in test [1], the “brain AA levels” value is on record as “decrease proportionally with the elevations in 2-AG”; the “brain AEA, PEA, or OEA” value is recorded as “without alteration”; the “elevations in brain 2-AG” value is reported as “approximately 10 fold”. Besides, the “inhibition of 2-AG hydrolysis” value against MAGL [2] is listed as “potent inhibitor of 2-AG hydrolysis”. Also, the “additional off-target reactivity with other rat brain serine hydrolases” value in test [3] is “did not detect any additional off-target reactivity”. The “decrease of brain 2-AG hydrolytic activity” value at MAGL [4] (20 mg kg^−1 i.p.) was determined as 50%. Moreover, the “decrease of brain 2-AG hydrolytic activity” value on MAGL [4] (40 mg kg^−1 i.p.) was 80%. At ABHD6, the “concentrations with inhibition of ABHD6” value is over 1 µM. Further, the “cross-reactivity with CESs compared to JZL184” value in test [5] is recorded as “much less cross-reactivity with CESs”. Moreover, on MAGL [6] (mouse brain proteome, competitive ABPP), the “selectivity for MAGL relative to ABHD6” value is reported as “greater than 100 fold”. The “inhibitor concentrations with selective inhibition of MAGL” value at MAGL [6] (mouse brain serine hydrolase activities, full ABPP gel) was at most 1 µM. Further, the “MAGL inhibition in lung and spleen” value at MAGL [7] (5 mg kg^−1 i.p.) is “complete MAGL inhibition”. In addition, at MAGL [7] (20 mg kg^−1 i.p.), the “MAGL inhibition in liver” value was “complete MAGL inhibition”.

The values are drawn from paper PMC3361572 (Chemistry & biology, 2012).
